{"source": "paper PMC10825549", "about": "(JID Innovations, 2023)", "key": {"[1]": {"assay": "28-day minipig repeat exposure study: toxicokinetics", "assay_type": "in vivo", "conditions": "for concentration at 0 h / concentration at 0.5 h / concentration at 1 h / concentration at 2 h / concentration at 4 h / concentration at 8 h / concentration at 12 h / concentration at 24 h: both, plasma, topical; for concentration in the skin: terminal sacrifice (day 28)", "in_short": "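Topical solution applied to minipigs once daily for 28 days at 0, 40, 80 or 160 mg/day, left on skin 20–22 h, then wiped with moist towel. Jugular blood collected days 1 and 28, pre-dose and ~0.5, 1, 2, 4, 8, 12, 22 h after application, after IM acepromazine 0.2–0.4 mg/kg. Pigs nonfasted; K2 EDTA plasma; validated LC-MS/MS.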"}, "[2]": {"assay": "7-day minipig study: plasma pharmacokinetics", "assay_type": "in vivo"}, "Aurora A": {"target": "Aurora A (Homo sapiens, UniProt O14965)", "sequence (O14965 whole entry)": "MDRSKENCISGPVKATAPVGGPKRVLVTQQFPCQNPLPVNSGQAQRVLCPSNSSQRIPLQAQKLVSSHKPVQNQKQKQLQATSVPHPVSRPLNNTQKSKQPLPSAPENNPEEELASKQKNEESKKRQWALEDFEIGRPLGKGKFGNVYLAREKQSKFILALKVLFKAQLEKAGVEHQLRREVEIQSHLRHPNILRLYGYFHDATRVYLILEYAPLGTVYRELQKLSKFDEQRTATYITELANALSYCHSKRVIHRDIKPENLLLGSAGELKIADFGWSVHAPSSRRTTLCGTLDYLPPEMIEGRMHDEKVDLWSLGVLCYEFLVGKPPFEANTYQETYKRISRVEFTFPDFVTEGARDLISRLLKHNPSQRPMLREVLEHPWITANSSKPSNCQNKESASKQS", "assay": "IC50 for kinases of potential cross-over", "assay_type": "biochemical"}, "[3]": {"assay": "Metabolic stability in liver microsomes", "assay_type": "in vitro ADME", "conditions": "rat", "in_short": "(§1)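 Test compound from 1 mM DMSO solution preincubated 5 min with dog, human, monkey, rat or minipig liver microsomes. NADPH (10 mM) then added. Reactions stopped at 0, 5, 15 and 30 min with 0.05% formic acid in acetonitrile containing loperamide internal standard. Supernatants analysed by LC-MS/MS; n = 1 per microsome species.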"}, "[4]": {"assay": "Metabolic stability in liver microsomes", "assay_type": "in vitro ADME", "conditions": "human", "in_short": "as §1"}, "CYP1A2": {"target": "CYP1A2 (Homo sapiens, UniProt P05177)", "sequence (P05177 whole entry)": "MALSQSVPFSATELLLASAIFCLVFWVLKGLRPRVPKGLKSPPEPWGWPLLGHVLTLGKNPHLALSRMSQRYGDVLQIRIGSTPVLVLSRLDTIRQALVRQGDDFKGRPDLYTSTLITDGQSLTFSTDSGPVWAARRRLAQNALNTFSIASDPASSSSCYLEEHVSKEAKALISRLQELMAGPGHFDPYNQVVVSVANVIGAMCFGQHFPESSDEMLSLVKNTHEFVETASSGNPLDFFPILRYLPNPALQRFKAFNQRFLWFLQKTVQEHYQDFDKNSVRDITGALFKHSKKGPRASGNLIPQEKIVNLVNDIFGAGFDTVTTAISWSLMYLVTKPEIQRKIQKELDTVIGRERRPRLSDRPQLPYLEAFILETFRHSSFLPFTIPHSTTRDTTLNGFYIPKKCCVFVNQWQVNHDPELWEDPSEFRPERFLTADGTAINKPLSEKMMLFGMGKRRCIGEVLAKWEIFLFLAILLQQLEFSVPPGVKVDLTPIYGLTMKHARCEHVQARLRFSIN", "assay": "Cytochrome P450 phenotyping", "assay_type": "in vitro ADME", "conditions": "recombinant human CYP1A2; with NADPH; 60 minutes; n = 1", "in_short": "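Recombinant human CYPs prepared at CYP1A2 200 nM, CYP2B6/2C8 250 nM, CYP2C9 100 nM, CYP2D6 50 nM. Test compound added as 2 μM DMSO dosing solution on ice. Plate prewarmed, then 8 mM NADPH solution or blank buffer added. Incubation 60 min (1A2, 2B6, 2C8) or 30 min (2C9, 2D6). Stopped with acetonitrile plus internal standard; supernatant by LC-MS/MS; n = 1.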"}, "FLT4 (VEGFR3)": {"target": "FLT4 (VEGFR3) (Homo sapiens, UniProt P35916)", "sequence (P35916 25-1363)": "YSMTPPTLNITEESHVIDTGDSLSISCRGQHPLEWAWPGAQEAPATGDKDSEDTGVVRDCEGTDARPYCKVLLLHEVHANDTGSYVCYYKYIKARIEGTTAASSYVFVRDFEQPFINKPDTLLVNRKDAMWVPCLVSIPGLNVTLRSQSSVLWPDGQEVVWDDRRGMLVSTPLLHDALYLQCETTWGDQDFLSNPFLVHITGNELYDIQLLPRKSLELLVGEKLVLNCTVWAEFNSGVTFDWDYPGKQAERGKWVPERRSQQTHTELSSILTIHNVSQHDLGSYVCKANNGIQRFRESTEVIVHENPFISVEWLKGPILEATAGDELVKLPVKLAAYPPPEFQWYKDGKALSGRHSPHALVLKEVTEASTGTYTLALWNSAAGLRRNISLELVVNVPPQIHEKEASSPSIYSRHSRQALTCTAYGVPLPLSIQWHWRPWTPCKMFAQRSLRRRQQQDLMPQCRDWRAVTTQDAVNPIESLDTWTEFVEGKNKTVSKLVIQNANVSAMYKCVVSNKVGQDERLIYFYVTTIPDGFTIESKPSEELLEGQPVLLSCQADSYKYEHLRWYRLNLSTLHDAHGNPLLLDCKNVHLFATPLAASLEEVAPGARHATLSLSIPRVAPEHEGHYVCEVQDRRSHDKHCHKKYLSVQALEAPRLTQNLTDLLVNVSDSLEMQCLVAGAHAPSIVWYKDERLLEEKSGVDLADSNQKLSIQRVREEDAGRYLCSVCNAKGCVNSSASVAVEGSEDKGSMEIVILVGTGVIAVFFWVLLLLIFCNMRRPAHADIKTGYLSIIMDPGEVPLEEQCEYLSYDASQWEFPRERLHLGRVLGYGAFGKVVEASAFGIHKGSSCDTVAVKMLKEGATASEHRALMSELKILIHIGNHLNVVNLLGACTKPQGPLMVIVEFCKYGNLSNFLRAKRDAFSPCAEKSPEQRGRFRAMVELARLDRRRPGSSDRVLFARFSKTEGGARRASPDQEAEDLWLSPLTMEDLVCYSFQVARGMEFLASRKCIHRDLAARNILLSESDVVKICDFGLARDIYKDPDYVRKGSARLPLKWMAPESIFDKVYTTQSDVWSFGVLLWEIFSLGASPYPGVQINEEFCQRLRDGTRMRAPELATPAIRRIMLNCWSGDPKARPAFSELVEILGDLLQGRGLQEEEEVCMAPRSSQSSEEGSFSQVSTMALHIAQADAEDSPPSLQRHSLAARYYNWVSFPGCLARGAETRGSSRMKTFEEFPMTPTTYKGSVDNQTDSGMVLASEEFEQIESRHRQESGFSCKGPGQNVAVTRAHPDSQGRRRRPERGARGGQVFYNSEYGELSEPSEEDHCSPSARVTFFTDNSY", "assay": "IC50 for kinases of potential cross-over", "assay_type": "biochemical"}, "Jak2/2": {"tested_on": "Jak2/2", "assay": "Inhibition of GM-CSF-induced STAT phosphorylation in PBMCs", "assay_type": "cell-based, human", "in_short": "(§2)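 Ficoll-isolated human PBMCs, cryopreserved, thawed into RPMI/10% heat-inactivated FBS assay medium, 200,000 cells/well. Serially diluted test compound (final 20 μM to 2 × 10−6 μM) or 0.1% DMSO vehicle preincubated 1 h at 37 °C. Cytokine then added for 5–10 min, followed by 30 min shaking at 4 °C and lysis. Phospho-STAT5/STAT4 by MSD immunoassay, phospho-STAT1 by ELISA. IC50 reported as mean ± SD.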"}, "CYP3A4": {"target": "CYP3A4 (Homo sapiens, UniProt P08684)", "sequence (P08684 whole entry)": "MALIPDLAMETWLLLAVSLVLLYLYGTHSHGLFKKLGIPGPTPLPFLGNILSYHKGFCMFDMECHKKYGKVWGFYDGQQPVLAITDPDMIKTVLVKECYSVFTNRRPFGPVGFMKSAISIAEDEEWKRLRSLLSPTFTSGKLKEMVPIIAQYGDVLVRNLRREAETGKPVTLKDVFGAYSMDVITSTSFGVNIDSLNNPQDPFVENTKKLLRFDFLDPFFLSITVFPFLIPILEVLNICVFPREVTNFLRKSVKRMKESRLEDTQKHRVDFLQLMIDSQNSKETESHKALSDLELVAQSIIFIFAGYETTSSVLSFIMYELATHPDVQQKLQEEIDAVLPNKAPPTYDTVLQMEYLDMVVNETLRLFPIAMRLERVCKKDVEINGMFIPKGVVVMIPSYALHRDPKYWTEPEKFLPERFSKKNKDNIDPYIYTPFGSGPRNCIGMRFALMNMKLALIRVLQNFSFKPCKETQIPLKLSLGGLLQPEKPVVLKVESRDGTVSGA", "assay": "Cytochrome P450 phenotyping", "assay_type": "in vitro ADME", "conditions": "recombinant human CYP3A4; with NADPH; 30 minutes; n = 1", "in_short": "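Recombinant human CYP3A4 was prepared at 100 nM, and a 2 μM dosing solution of test compound in DMSO was added on ice. After prewarming, 8 mM NADPH solution or blank buffer was added for 30 minutes. Acetonitrile with internal standard stopped the reaction. The plate was shaken and centrifuged, and the supernatant was analysed by LC-MS/MS; n = 1.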"}, "RSK2": {"target": "RSK2 (Homo sapiens, UniProt P51812)", "sequence (P51812 whole entry)": "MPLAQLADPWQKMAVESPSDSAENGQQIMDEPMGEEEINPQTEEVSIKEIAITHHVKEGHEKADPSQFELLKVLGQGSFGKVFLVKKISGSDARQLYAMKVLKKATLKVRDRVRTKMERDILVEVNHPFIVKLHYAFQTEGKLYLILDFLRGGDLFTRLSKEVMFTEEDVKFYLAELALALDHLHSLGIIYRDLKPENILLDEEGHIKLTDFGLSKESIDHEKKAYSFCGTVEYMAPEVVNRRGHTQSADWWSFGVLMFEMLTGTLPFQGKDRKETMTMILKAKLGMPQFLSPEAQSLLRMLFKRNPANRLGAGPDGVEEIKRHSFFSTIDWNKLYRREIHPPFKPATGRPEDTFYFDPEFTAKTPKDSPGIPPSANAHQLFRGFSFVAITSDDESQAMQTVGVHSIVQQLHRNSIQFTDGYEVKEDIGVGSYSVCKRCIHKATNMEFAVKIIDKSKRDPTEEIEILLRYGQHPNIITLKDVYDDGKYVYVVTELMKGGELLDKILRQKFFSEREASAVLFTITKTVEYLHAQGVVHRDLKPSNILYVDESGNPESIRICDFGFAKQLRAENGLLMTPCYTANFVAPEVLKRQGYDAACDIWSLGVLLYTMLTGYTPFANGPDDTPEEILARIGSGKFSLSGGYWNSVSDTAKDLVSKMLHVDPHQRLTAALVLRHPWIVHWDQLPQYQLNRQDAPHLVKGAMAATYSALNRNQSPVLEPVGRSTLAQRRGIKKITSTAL", "assay": "IC50 for kinases of potential cross-over", "assay_type": "biochemical"}, "HPK1 (MAP4K1)": {"target": "HPK1 (MAP4K1) (Homo sapiens, UniProt Q92918)", "sequence (Q92918 whole entry)": "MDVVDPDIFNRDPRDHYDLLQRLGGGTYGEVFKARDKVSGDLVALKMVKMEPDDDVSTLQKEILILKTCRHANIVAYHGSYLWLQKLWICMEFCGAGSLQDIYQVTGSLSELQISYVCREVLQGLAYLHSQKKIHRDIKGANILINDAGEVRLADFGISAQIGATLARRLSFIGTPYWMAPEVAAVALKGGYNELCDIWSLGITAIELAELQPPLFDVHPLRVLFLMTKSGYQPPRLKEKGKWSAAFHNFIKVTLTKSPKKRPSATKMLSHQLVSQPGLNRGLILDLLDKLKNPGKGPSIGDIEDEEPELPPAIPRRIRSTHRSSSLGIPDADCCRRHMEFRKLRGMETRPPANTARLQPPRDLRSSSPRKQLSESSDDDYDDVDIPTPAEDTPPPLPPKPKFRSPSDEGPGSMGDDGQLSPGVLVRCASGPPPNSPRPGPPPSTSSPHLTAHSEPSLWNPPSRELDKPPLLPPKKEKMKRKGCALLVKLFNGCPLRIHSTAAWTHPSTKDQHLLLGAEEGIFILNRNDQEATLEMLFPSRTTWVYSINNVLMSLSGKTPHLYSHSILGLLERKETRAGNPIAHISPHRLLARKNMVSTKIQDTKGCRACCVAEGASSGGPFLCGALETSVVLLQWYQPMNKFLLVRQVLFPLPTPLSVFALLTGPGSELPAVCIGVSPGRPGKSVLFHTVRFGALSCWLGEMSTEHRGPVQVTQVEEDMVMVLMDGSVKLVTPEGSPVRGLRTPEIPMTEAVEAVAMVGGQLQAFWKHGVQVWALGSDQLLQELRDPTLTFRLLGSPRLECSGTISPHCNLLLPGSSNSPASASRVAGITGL", "assay": "IC50 for kinases of potential cross-over", "assay_type": "biochemical"}, "Jak1/3": {"tested_on": "Jak1/3", "assay": "Inhibition of IL-2-induced STAT phosphorylation in PBMCs", "assay_type": "cell-based, human", "in_short": "as §2"}, "[5]": {"conditions": "male, plasma, topical, 160 mg/day"}, "[6]": {"conditions": "Homo sapiens, PBMC, read-out: IC50 Mean ± SD"}}, "data": [{"smiles": "CCOC(=O)c1cnc2[nH]ccc2c1N[C@@H]1CCCN(C(=O)CC#N)C1", "note": "[ATI-1777, ethyl (R)-4-((1-(2-cyanoacetyl)piperidin-3-yl)amino)-1H-pyrrolo[2,3-b]pyridine-5-carboxylate]", "values": [{"measurement": "quantifiable plasma concentrations", "setting": "[1]; 160 mg group, day 28, all pigs", "value": "< 6.26", "unit": "ng/mL"}, {"measurement": "plasma concentrations when quantifiable", "setting": "[1]; 40 and 80 mg/day, days 1 and 28, nonquantifiable in most pigs", "value": "≤ 4.94", "unit": "ng/mL"}, {"measurement": "concentration at 0 h", "setting": "[1]; 40 mg/day", "value": 0.34, "unit": "ng/mL"}, {"measurement": "concentration at 0.5 h", "setting": "[1]; 40 mg/day", "value": 0.143, "unit": "ng/mL"}, {"measurement": "concentration at 1 h", "setting": "[1]; 40 mg/day", "value": 0.0685, "unit": "ng/mL"}, {"measurement": "concentration at 2 h", "setting": "[1]; 40 mg/day", "value": 0.108, "unit": "ng/mL"}, {"measurement": "concentration at 4 h", "setting": "[1]; 40 mg/day", "value": 0.121, "unit": "ng/mL"}, {"measurement": "concentration at 8 h", "setting": "[1]; 40 mg/day", "value": 0, "unit": "ng/mL"}, {"measurement": "concentration at 12 h", "setting": "[1]; 40 mg/day", "value": 0, "unit": "ng/mL"}, {"measurement": "concentration at 24 h", "setting": "[1]; 40 mg/day", "value": 0, "unit": "ng/mL"}, {"measurement": "concentration at 0 h", "setting": "[1]; 80 mg/day", "value": 0.118, "unit": "ng/mL"}, {"measurement": "concentration at 0.5 h", "setting": "[1]; 80 mg/day", "value": 0.647, "unit": "ng/mL"}, {"measurement": "concentration at 1 h", "setting": "[1]; 80 mg/day", "value": 0.0995, "unit": "ng/mL"}, {"measurement": "concentration at 2 h", "setting": "[1]; 80 mg/day", "value": 0.197, "unit": "ng/mL"}, {"measurement": "concentration at 4 h", "setting": "[1]; 80 mg/day", "value": 0.193, "unit": "ng/mL"}, {"measurement": "concentration at 8 h", "setting": "[1]; 80 mg/day", "value": 0.173, "unit": "ng/mL"}, {"measurement": "concentration at 12 h", "setting": "[1]; 80 mg/day", "value": 0.823, "unit": "ng/mL"}, {"measurement": "concentration at 24 h", "setting": "[1]; 80 mg/day", "value": 0, "unit": "ng/mL"}, {"measurement": "concentration at 0 h", "setting": "[1]; 160 mg/day", "value": 1.82, "unit": "ng/mL"}, {"measurement": "concentration at 0.5 h", "setting": "[1]; 160 mg/day", "value": 0.479, "unit": "ng/mL"}, {"measurement": "concentration at 1 h", "setting": "[1]; 160 mg/day", "value": 1.14, "unit": "ng/mL"}, {"measurement": "concentration at 2 h", "setting": "[1]; 160 mg/day", "value": 1.12, "unit": "ng/mL"}, {"measurement": "concentration at 4 h", "setting": "[1]; 160 mg/day", "value": 0.755, "unit": "ng/mL"}, {"measurement": "concentration at 8 h", "setting": "[1]; 160 mg/day", "value": 0.684, "unit": "ng/mL"}, {"measurement": "concentration at 12 h", "setting": "[1]; 160 mg/day", "value": 1.02, "unit": "ng/mL"}, {"measurement": "concentration at 24 h", "setting": "[1]; 160 mg/day", "value": 0.0569, "unit": "ng/mL"}, {"measurement": "concentration in the skin", "setting": "[1]; females", "value": "≥ 1960", "unit": "ng/g"}, {"measurement": "concentration in the skin", "setting": "[1]; males", "value": "≥ 4280", "unit": "ng/g"}, {"measurement": "systemic exposure", "setting": "[2]; 2% solution, 7 consecutive days, LLOQ = 0.5 ng/ml, at most time points", "value": "unquantifiable"}, {"measurement": "concentration at 0 h", "setting": "[2]; [5]", "value": 0, "unit": "ng/mL"}, {"measurement": "concentration at 1 h", "setting": "[2]; [5]", "value": 0, "unit": "ng/mL"}, {"measurement": "concentration at 2 h", "setting": "[2]; [5]", "value": 0.387, "unit": "ng/mL"}, {"measurement": "concentration at 4 h", "setting": "[2]; [5]", "value": 0.221, "unit": "ng/mL"}, {"measurement": "concentration at 8 h", "setting": "[2]; [5]", "value": 0.391, "unit": "ng/mL"}, {"measurement": "concentration at 12 h", "setting": "[2]; [5]", "value": 0, "unit": "ng/mL"}, {"measurement": "concentration at 24 h", "setting": "[2]; [5]", "value": 0, "unit": "ng/mL"}, {"measurement": "IC50", "setting": "Aurora A", "value": 641, "unit": "nM"}, {"measurement": "Fold Selectivity", "setting": "Aurora A; Aurora A vs Jak1 (= 1)", "value": 427, "unit": "fold"}, {"measurement": "CLint scaled", "setting": "[3]", "value": 370, "unit": "mL/min/kg"}, {"measurement": "microsomal CLint", "setting": "[3]", "value": 52, "unit": "µL/min/mg"}, {"measurement": "half-life", "setting": "[3]; T1/2, Study 1, n = 1", "value": 6.7, "unit": "min"}, {"measurement": "half-life", "setting": "[3]; T1/2, Study 2, n = 1", "value": 27, "unit": "min"}, {"measurement": "CLint scaled", "setting": "[4]", "value": 200, "unit": "mL/min/kg"}, {"measurement": "microsomal CLint", "setting": "[4]", "value": 74, "unit": "µL/min/mg"}, {"measurement": "half-life", "setting": "[4]; T1/2, Study 1, n = 1", "value": 8.71, "unit": "min"}, {"measurement": "half-life", "setting": "[4]; T1/2, Study 2, n = 1", "value": 19, "unit": "min"}, {"measurement": "Percentage Remaining", "setting": "CYP1A2", "value": 55.7, "unit": "%"}, {"measurement": "IC50", "setting": "FLT4 (VEGFR3)", "value": 113, "unit": "nM"}, {"measurement": "Fold Selectivity", "setting": "FLT4 (VEGFR3); FLT4 (VEGFR3) vs Jak1 (= 1)", "value": 75, "unit": "fold"}, {"measurement": "Fold Jak1/3", "setting": "Jak2/2; GM-CSF, Jak2/2 vs Jak1/3", "value": 41.8, "unit": "fold"}, {"measurement": "IC50", "setting": "Jak2/2; [6]", "value": "794 ± 121", "unit": "nM"}, {"measurement": "Percentage Remaining", "setting": "CYP3A4", "value": 0.56, "unit": "%"}, {"measurement": "IC50", "setting": "RSK2", "value": 1050, "unit": "nM"}, {"measurement": "Fold Selectivity", "setting": "RSK2; RSK2 vs Jak1 (= 1)", "value": 700, "unit": "fold"}, {"measurement": "IC50", "setting": "HPK1 (MAP4K1)", "value": 285, "unit": "nM"}, {"measurement": "Fold Selectivity", "setting": "HPK1 (MAP4K1); HPK1 (MAP4K1) vs Jak1 (= 1)", "value": 190, "unit": "fold"}, {"measurement": "IC50", "setting": "Jak1/3; [6]", "value": "19 ± 6", "unit": "nM"}, {"measurement": "Fold Jak1/3", "setting": "Jak1/3; IL-2, Jak1/3 (reference)", "value": 1.0, "unit": "fold"}]}]}
